# Where “and” joins values, the source holds several entries; their conditions need not be identical. Identical values can stand only once.
# Key:
# [1] = test system: SLC1A5 knock-out HEK-293 cell line; assay: Inhibition of [3H]glutamine uptake in ASCT-2 knock-out HEK-293 cell line; format: cell-based; conditions: 50 μM glutamine; 5 min, 37 °C; n=3
# Summary of the method: (§1)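 Wild-type or CRISPR-Cas9 SLC1A5-knockout HEK-293 cells grown in DMEM (10% FCS, 1% L-glutamine), seeded at 175,000 cells/mL on poly-D-lysine-coated wells the day before. Washed in HEPES+ (pH 7.4), then given 50 μM [3H]-L-glutamine/glutamine ± test compound. Stopped with ice-cold PBS+BSA, washed, lysed in 0.1 M NaOH, scintillation-counted, BCA protein-normalized. Knockout checked by flow cytometry.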
# ASCT-2 transporter [2] = target: T1, ASCT-2 transporter (Rattus norvegicus, UniProt D3ZJ25); assay: [3H]glutamine uptake concentration dependency; format: cell-based; conditions: for affinity towards the ASCT-2 transporter (in words): rat F98 cell line
# T1 sequence (D3ZJ25 1-555): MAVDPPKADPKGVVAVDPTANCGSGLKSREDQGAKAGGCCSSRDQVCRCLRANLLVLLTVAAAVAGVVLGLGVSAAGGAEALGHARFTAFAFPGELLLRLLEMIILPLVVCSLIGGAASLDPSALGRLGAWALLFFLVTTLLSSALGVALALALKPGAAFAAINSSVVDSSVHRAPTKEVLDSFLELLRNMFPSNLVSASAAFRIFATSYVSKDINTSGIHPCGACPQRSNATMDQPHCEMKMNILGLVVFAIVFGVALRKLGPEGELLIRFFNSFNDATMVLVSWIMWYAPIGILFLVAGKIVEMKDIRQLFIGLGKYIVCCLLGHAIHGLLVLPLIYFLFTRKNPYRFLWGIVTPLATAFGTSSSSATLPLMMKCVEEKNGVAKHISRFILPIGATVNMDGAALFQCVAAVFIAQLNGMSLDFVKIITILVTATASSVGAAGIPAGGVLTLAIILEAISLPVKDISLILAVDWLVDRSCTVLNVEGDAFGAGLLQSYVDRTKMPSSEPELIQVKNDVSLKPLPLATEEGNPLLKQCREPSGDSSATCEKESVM
# Summary of the method: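 Rat F98 cells grown in DMEM with 10% FCS, 1% L-glutamine and pen/strep, seeded the day before at 125,000 cells/mL. After two HEPES+ washes (pH 7.4), cells took up [3H]-L-glutamine (111 kBq/mL) for 5 min at 37 °C. Glutamine stocks spanned 10–1200 μM, ± non-radioactive test compound. Stopped on ice, NaOH lysis, scintillation counting, BCA protein correction. Ki from Michaelis-Menten Km versus Km,app.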
# [3] = test system: ASCT-2 expressing wild-type HEK-293 cells; assay: Inhibition of [3H]glutamine uptake in wild-type HEK-293 cell line; format: cell-based; conditions: 50 μM glutamine; 5 min, 37 °C; n=3
# Summary of the method: as §1
# ASCT-2 transporter [4] = target: T2, ASCT-2 transporter (Homo sapiens, UniProt Q15758); assay: [3H]glutamine uptake concentration dependency; format: cell-based; conditions: for affinity towards the ASCT-2 transporter (in words): human PC-3 cell line
# T2 sequence (Q15758 1-541): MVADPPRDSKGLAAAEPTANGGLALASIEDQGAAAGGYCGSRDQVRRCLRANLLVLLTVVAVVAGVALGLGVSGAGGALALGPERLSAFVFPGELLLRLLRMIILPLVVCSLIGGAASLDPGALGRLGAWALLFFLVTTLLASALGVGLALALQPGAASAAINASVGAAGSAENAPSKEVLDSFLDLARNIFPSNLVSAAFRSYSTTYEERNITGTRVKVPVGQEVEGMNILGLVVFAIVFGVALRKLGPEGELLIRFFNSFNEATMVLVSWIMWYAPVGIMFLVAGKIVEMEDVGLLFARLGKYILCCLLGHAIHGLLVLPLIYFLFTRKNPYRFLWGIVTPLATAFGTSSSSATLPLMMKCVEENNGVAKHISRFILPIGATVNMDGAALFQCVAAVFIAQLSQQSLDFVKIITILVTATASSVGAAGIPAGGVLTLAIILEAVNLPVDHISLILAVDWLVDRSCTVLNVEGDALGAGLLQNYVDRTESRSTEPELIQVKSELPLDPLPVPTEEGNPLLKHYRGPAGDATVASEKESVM
# Summary of the method: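 Human PC-3 cells kept in RPMI with 10% FCS, 1% L-glutamine and pen/strep, plated the prior day at 175,000 cells/mL. Washed twice in HEPES+ (pH 7.4), then 5 min at 37 °C with [3H]-L-glutamine (111 kBq/mL) over a 10–1200 μM glutamine stock series, ± unlabelled test compound. Ice-cold PBS+BSA stop, NaOH lysis, scintillation counting, BCA normalisation. Non-linear Michaelis-Menten fits; Ki from Km and Km,app at inhibitor concentration.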
# ASCT-2 = target: T3, ASCT-2 (Homo sapiens, UniProt Q15758); assay: Inhibition of [3H]-L-glutamine uptake in PC-3 cells; format: cell-based; conditions: 5 min, 37 °C, n=3
# T3 sequence (Q15758 1-541): T2 sequence (Q15758 1-541)
# Summary of the method: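 PC-3 cells grown in RPMI with 10% FCS, 1% L-glutamine and pen/strep at 37 °C, 5% CO2, seeded at 175,000 cells/mL the day before. Washed twice in HEPES+ buffer (pH 7.4, 100 mM NaCl, 1 g/L BSA), then given [3H]-L-glutamine (111 kBq/mL) with unlabelled glutamine ± test compound. Stopped on ice with cold PBS+BSA, NaOH-lysed, scintillation-counted, BCA protein-corrected.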
# [5] = In vitro stability in formulation; format: physicochemical; conditions: 37 °C; analytical HPLC; no degradation products found
# Summary of the method: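 Radiolabelled test compound held in its formulation at 37 °C for 30, 70, 120 and 180 min after radiosynthesis. Formulation was HPLC eluate (ethanol/10 mM ammonium acetate), diluted with PBS for the biphenyl analogue. At each point 7 MBq was run on analytical C18 HPLC with radio and UV (205 nm) detection at 1.0 mL/min. Runs were isocratic, ethanol/10 mM ammonium acetate 10:90 or 30:70.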
# [6] = Biodistribution study in PC-3 inoculated mice; format: in vivo
# Summary of the method: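 PC-3 flank xenografts in male Swiss nu/nu mice, prepared as for imaging. Seven weeks post-inoculation, 5.0 MBq radiotracer given i.v. via lateral tail vein. Mice killed by cervical dislocation at 20 and 60 min p.i. (n=3 each). Blood drawn by cardiac puncture; organs dissected, rinsed with water, weighed and counted. Results as %ID/g ± SD.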
# PC-3 xenograft = assay: Dynamic microPET in PC-3 xenograft model; format: in vivo, mice
# Summary of the method: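 Male Swiss nu/nu mice (n=5) received 5 × 10^6 PC-3 cells with Matrigel in the right flank at 8 weeks and the left flank a week later; scanned seven weeks post-inoculation. Fasted ≥6 h, isoflurane anaesthesia, 18.5 MBq i.v. via tail vein. 1-h dynamic PET (1-min frames to 25 min, then 5-min), then CT. Manual tumor and leg-muscle ROIs; SUV decay- and syringe-corrected.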
# LogD7.4 determination = format: physicochemical; conditions: n=3
# Summary of the method: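 1 MBq radiolabelled test compound added to PBS/n-octanol (1:1, V:V), vortexed and spun 10 min at 1100 g. Aliquots of each layer counted in a NaI(Tl) scintillation counter. LogD7.4 taken as log of octanol/PBS count ratio; n=3.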
# [7] = reported for glutamine; cited from earlier work
# [8] = Swiss nu/nu male mice, PC-3, i.v., 20 min, n=3
# [9] = Swiss nu/nu male mice, PC-3, i.v., 60 min, n=3
smiles,measurement,setting,value
"N[C@@H](CCC(=O)Nc1ccc(-c2ccc(F)cc2)cc1)C(=O)O [FBPG, N5-(4’-fluoro-[1,1’-biphenyl]-4-yl)glutamine]","relative uptake of [3H]glutamine in presence of inhibitor compared to basal uptake, ASCT-2 KO HEK-293",[1],58 ± 9%
same,Ki,ASCT-2 transporter [2],1420 µM
same,affinity towards the ASCT-2 transporter (in words),ASCT-2 transporter [2],low affinity
same,"relative uptake of [3H]glutamine in presence of inhibitor compared to basal uptake, Wild-type HEK-293",[3],95 ± 6%
same,Ki,ASCT-2 transporter [4],604 µM
same,affinity towards the ASCT-2 transporter (in words),ASCT-2 transporter [4],low affinity
same,relative uptake of [3H]-L-glutamine in presence of inhibitor compared to basal uptake,ASCT-2,92 ± 1%
"N[C@@H](CCC(=O)Nc1ccc(F)cc1)C(=O)O [FPG, N5-(4-fluorophenyl)glutamine]","relative uptake of [3H]glutamine in presence of inhibitor compared to basal uptake, ASCT-2 KO HEK-293",[1],60 ± 7%
same,Ki,ASCT-2 transporter [2],850 µM
same,affinity towards the ASCT-2 transporter (in words),ASCT-2 transporter [2],low affinity
same,"relative uptake of [3H]glutamine in presence of inhibitor compared to basal uptake, Wild-type HEK-293",[3],96 ± 7%
same,Ki,ASCT-2 transporter [4],234 µM
same,affinity towards the ASCT-2 transporter (in words),ASCT-2 transporter [4],moderate affinity
same,relative uptake of [3H]-L-glutamine in presence of inhibitor compared to basal uptake,ASCT-2,94 ± 9%
"N[C@@H](CCC(=O)Nc1ccc(-c2ccc([18F])cc2)cc1)C(=O)O [[^18F]FBPG, [^18F]fluorobiphenylglutamine]",stability in formulation,[5],at least 3 hours
same,bone uptake as indication of defluorination (in words),[6]; PC-3 inoculated mice,No enhanced uptake in the bone
same,Bladder uptake %ID/g 20 min post-injection,[6]; [8],1.33 ± 0.77 %ID/g
same,Blood uptake %ID/g 20 min post-injection,[6]; [8],5.49 ± 0.74 %ID/g
same,Bone uptake %ID/g 20 min post-injection,[6]; [8],0.95 ± 0.20 %ID/g
same,Brain uptake %ID/g 20 min post-injection,[6]; [8],0.67 ± 0.13 %ID/g
same,Fat uptake %ID/g 20 min post-injection,[6]; [8],0.92 ± 0.26 %ID/g
same,Heart uptake %ID/g 20 min post-injection,[6]; [8],2.03 ± 0.47 %ID/g
same,Kidney uptake %ID/g 20 min post-injection,[6]; [8],11.52 ± 3.91 %ID/g
same,Large intestine uptake %ID/g 20 min post-injection,[6]; [8],0.39 ± 0.14 %ID/g
same,Liver uptake %ID/g 20 min post-injection,[6]; [8],7.43 ± 1.80 %ID/g
same,Lung uptake %ID/g 20 min post-injection,[6]; [8],5.03 ± 1.14 %ID/g
same,Muscle uptake %ID/g 20 min post-injection,[6]; [8],0.45 ± 0.09 %ID/g
same,Prostate uptake %ID/g 20 min post-injection,[6]; [8],2.13 ± 1.90 %ID/g
same,Skin uptake %ID/g 20 min post-injection,[6]; [8],0.79 ± 0.10 %ID/g
same,Small intestine uptake %ID/g 20 min post-injection,[6]; [8],5.77 ± 5.82 %ID/g
same,Spleen uptake %ID/g 20 min post-injection,[6]; [8],3.11 ± 0.28 %ID/g
same,Stomach uptake %ID/g 20 min post-injection,[6]; [8],2.89 ± 1.72 %ID/g
same,Tumor uptake %ID/g 20 min post-injection,[6]; [8],0.46 ± 0.09 %ID/g
same,Bladder uptake %ID/g 60 min post-injection,[6]; [9],2.54 ± 1.47 %ID/g
same,Blood uptake %ID/g 60 min post-injection,[6]; [9],4.24 ± 0.85 %ID/g
same,Bone uptake %ID/g 60 min post-injection,[6]; [9],0.67 ± 0.14 %ID/g
same,Brain uptake %ID/g 60 min post-injection,[6]; [9],0.38 ± 0.03 %ID/g
same,Fat uptake %ID/g 60 min post-injection,[6]; [9],1.21 ± 1.05 %ID/g
same,Heart uptake %ID/g 60 min post-injection,[6]; [9],1.50 ± 0.52 %ID/g
same,Kidney uptake %ID/g 60 min post-injection,[6]; [9],14.46 ± 1.71 %ID/g
same,Large intestine uptake %ID/g 60 min post-injection,[6]; [9],0.53 ± 0.07 %ID/g
same,Liver uptake %ID/g 60 min post-injection,[6]; [9],4.44 ± 0.83 %ID/g
same,Lung uptake %ID/g 60 min post-injection,[6]; [9],3.75 ± 0.43 %ID/g
same,Muscle uptake %ID/g 60 min post-injection,[6]; [9],0.48 ± 0.28 %ID/g
same,Prostate uptake %ID/g 60 min post-injection,[6]; [9],2.60 ± 1.12 %ID/g
same,Skin uptake %ID/g 60 min post-injection,[6]; [9],0.57 ± 0.10 %ID/g
same,Small intestine uptake %ID/g 60 min post-injection,[6]; [9],19.10 ± 4.83 %ID/g
same,Spleen uptake %ID/g 60 min post-injection,[6]; [9],2.07 ± 0.26 %ID/g
same,Stomach uptake %ID/g 60 min post-injection,[6]; [9],0.85 ± 0.01 %ID/g
same,Tumor uptake %ID/g 60 min post-injection,[6]; [9],0.42 ± 0.09 %ID/g
same,T/Mmean (mean tumor-to-muscle ratio),"PC-3 xenograft; PC-3 xenograft mice, 18.5 MBq i.v., leg muscle as reference",1.20 ± 0.15
same,SUVmean (mean standardized uptake value),"PC-3 xenograft; PC-3 xenograft mice, 18.5 MBq i.v., tumor ROI",0.17 ± 0.04
same,tumor uptake on PET (in words),PC-3 xenograft; mice bearing PC-3 xenografts,very low uptake
same,logD7.4 (octanol/PBS ratio at pH 7.4),LogD7.4 determination,1.11 ± 0.01 and 1.11
NC(=O)CC[C@H](N)C(=O)O [glutamine],logD7.4,[7],−3.64

# From publication PMC7814958 (Nuclear medicine and biology, 2020)
